Laboratory results reported in ChEMBL document CHEMBL4837210 (Eur J Med Chem, 2021).
Active and inactive are the calls of the source. No cut-off for these calls is given here.

Key:
Bacillus subtilis [1] = assay: Antibacterial activity against penicillin-susceptible Bacillus subtilis ATCC 9372 assessed as bacterial growth inhibition incubated for 24 hrs by CLSI protocol based broth microdilution method; type: functional
Bacillus pumilus [2] = assay: Antibacterial activity against penicillin-susceptible Bacillus pumilus CMCC 63202 assessed as bacterial growth inhibition by broth dilution method; type: functional; details: time 24 hrs
In short: (§1)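 Broth microdilution in Mueller Hinton broth. A 0.5 McFarland suspension was diluted tenfold, giving an inoculum of 1.5 × 10⁷ cfu/mL. This was added to 2-fold serial compound dilutions from […]. Plates were incubated aerobically at 37 °C for 24 h. MIC was the lowest concentration with no visible turbidity.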

Pseudomonas aeruginosa [3] = assay: Antibacterial activity against penicillin-susceptible Pseudomonas aeruginosa ATCC27853 assessed as bacterial growth inhibition incubated for 24 hrs by CLSI protocol based broth microdilution method; type: functional
Escherichia coli = assay: Antibacterial activity against penicillin-susceptible Escherichia coli ATCC 25922 assessed as inhibition of bacterial growth measured by broth microdilution method; type: functional; details: time 24 hrs; in short: as §1
Staphylococcus aureus [4] = assay: Antibacterial activity against penicillin-resistant Staphylococcus aureus assessed as inhibition of bacterial growth measured by broth microdilution method; type: functional; details: time 24 hrs
In short: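 Broth microdilution MIC. A 0.5 McFarland suspension was diluted 10-fold and added at 1.5 × 10⁷ cfu/mL to 2-fold dilutions (0.125–64) in Mueller Hinton broth. Incubated aerobically 24 h at 37 °C. MIC was the lowest concentration with no visible turbidity.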

[5] = test system: Staphylococcus epidermidis; assay: Antibacterial activity against penicillin-resistant Staphylococcus epidermidis assessed as inhibition of bacterial growth measured by broth microdilution method; type: functional; details: time 24 hrs
Streptococcus pyogenes = assay: Antibacterial activity against erythromycin-resistant Streptococcus pyogenes 2 assessed as bacterial growth inhibition incubated for 24 hrs by CLSI protocol based broth microdilution method; type: functional
Enterococcus faecalis = assay: Antibacterial activity against vancomycin-resistant Enterococcus faecalis ATCC 51299 assessed as bacterial growth inhibition incubated for 24 hrs by CLSI protocol based broth microdilution method; type: functional
Staphylococcus aureus [6] = assay: Bactericidal activity against erythromycin-susceptible Staphylococcus aureus ATCC 25923 measured after 24 hrs by CLSI protocol based method; type: functional
In short: (§2)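 MBC after broth microdilution. After 24 h, aliquots from clear wells were plated on tryptic soy agar and incubated aerobically 24 h at 37 °C. MBC was the lowest concentration giving no colonies.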

Staphylococcus aureus [7] = assay: Bactericidal activity against methicillin-resistant Staphylococcus aureus ATCC 43300 measured after 24 hrs by CLSI protocol based method; type: functional; in short: as §2
Staphylococcus aureus [8] = assay: Bactericidal activity against penicillin-resistant Staphylococcus aureus measured after 24 hrs by CLSI protocol based method; type: functional; in short: as §2
Bacillus subtilis [9] = assay: Bactericidal activity against penicillin-susceptible Bacillus subtilis ATCC 9372 measured after 24 hrs by CLSI protocol based method; type: functional
In short: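 MBC followed on from the 24 h broth microdilution MIC plates. Aliquots from clear wells were spread on tryptic soy agar and incubated aerobically at 37 °C for 24 h. MBC was the minimum concentration giving no colonies.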

Staphylococcus aureus [10] = assay: Ratio of MBC to MIC against erythromycin-susceptible Staphylococcus aureus ATCC 25923; type: functional
In short: (§3)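 MBC/MIC ratio from the broth microdilution MIC (24 h, 37 °C, MH broth) and the MBC (clear wells subcultured on tryptic soy agar, 24 h). A ratio ≤4 is read as bactericidal per CLSI.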

Staphylococcus aureus [11] = assay: Ratio of MBC to MIC against penicillin-resistant Staphylococcus aureus; type: functional; in short: as §3
Bacillus subtilis [12] = assay: Ratio of MBC to MIC against penicillin-susceptible Bacillus subtilis ATCC 9372; type: functional
In short: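 Ratio of MBC to MIC, both measured by broth microdilution in MH broth (37 °C, 24 h); MBC was scored by subculturing clear wells onto tryptic soy agar for 24 h. Following CLSI, a ratio of 4 or less counts as bactericidal.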

Bacillus pumilus [13] = assay: Ratio of MBC to MIC against penicillin-susceptible Bacillus pumilus CMCC 63202; type: functional; in short: as §3
[14] = test system: Staphylococcus epidermidis; assay: Ratio of MBC to MIC against penicillin-resistant Staphylococcus epidermidis; type: functional; in short: as §3
Staphylococcus aureus [15] = assay: Bactericidal activity against […] Staphylococcus aureus ATCC 25923 assessed as reduction in colony forming unit at 0.5 times MIC by time kill assay; type: functional, organism-based
In short: (§4)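 Samples at 0, 3, 6, 9, 12 and 24 h were serially diluted in MH broth and plated on tryptic soy agar. CFU/mL from colony counts after 24 h at 37 °C.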

Staphylococcus aureus [16] = assay: Bactericidal activity against […] Staphylococcus aureus ATCC 25923 assessed as log reduction in colony forming unit at 2 times MIC after 24 hrs by time kill assay; type: functional; in short: as §4
Pseudomonas aeruginosa [17] = assay: Inhibition of biofilm formation in Pseudomonas aeruginosa ATCC 27853 at 64 ug/ml incubated for 18 hrs by crystal violet staining based method; type: functional, organism-based; details: dose 64.0 µg/ml
In short: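 P. aeruginosa ATCC27853 was grown overnight in MH medium, washed and diluted to OD₆₂₀ 0.05, grown to mid-log (OD₆₂₀ 0.3–0.5), then rediluted to 0.05. Cultures were grown statically with compound at 37 °C for 18 h. Wells were washed with PBS, fixed in methanol for 15 min and stained with 0.1% crystal violet for 30 min. Stain was solubilized in 1% SDS and read at A540, in triplicate.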

Staphylococcus aureus [18] = assay: Antibacterial activity against Staphylococcus aureus ATCC 25923 assessed as reduction in bacterial growth measured after 18 passages by resistance development assay relative to control; type: functional; details: time 24 hrs
In short: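 Serial-passage resistance test with S. aureus ATCC25923. Cells from wells at 0.5× MIC made the next inoculum (~10⁷ CFU/mL), and the MIC was redetermined after 24 h at 37 °C.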

Bacillus pumilus [19] = assay: Induction of morphological changes in Bacillus pumilus CMCC 63202 assessed as alteration in length measured at 0.5 times MIC after 18 hrs by Phase contrast light microscope analysis (reference value: 1.2 to 3 micrometer); type: functional
Staphylococcus aureus [20] = assay: In vivo antibacterial activity against […] Staphylococcus aureus ATCC 25923 infected in Kunming mouse assessed as reduction in bacterial load at 25 mg/kg, ip administered 1 hr post bacterial infection and measured after 1 hr post compound treatment; type: functional, organism-based
In short: (§5)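 Kunming mice (~25 g, 6 per group) infected intravenously with 6 × 10⁷ CFU S. aureus ATCC25923 in 0.2 mL saline. About 1 h later, 1, 5 or 25 mg/kg was given intraperitoneally in 0.5 mL vehicle, with linezolid as reference. Orbital blood (100 µL) was taken before and 1 h after treatment, spread on MH agar and counted after 24 h.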

Staphylococcus aureus [21] = assay: In vivo antibacterial activity against […] Staphylococcus aureus ATCC 25923 infected in Kunming mouse assessed as reduction in bacterial load at 1 mg/kg, administered 1 hr post bacterial infection and measured after 1 hr post compound treatment; type: functional, organism-based; in short: as §5
Staphylococcus aureus [22] = assay: In vivo antibacterial activity against […] Staphylococcus aureus ATCC 25923 infected in Kunming mouse assessed as reduction in viable bacterial cells at 5 mg/kg, administered 1 hr post bacterial infection and measured after 1 hr post compound treatment; type: functional, organism-based; in short: as §5
Enterococcus faecium [23] = assay: Antibacterial activity against vancomycin-resistant Enterococcus faecium ATCC 51559 assessed as bacterial growth inhibition incubated for 24 hrs by CLSI protocol based broth microdilution method; details: ATCC 51559, 24 h
Enterococcus faecium [24] = assay: Antibacterial activity against vancomycin-susceptible Enterococcus faecium ATCC19434 assessed as bacterial growth inhibition incubated for 24 hrs by CLSI protocol based broth microdilution method; details: ATCC19434, 24 h

SMILES: C[n+]1c2ccccc2c(/C=C/c2ccc(C(C)(C)C)cc2)c2ccccc21.[I-]
- MIC (Bacillus subtilis [1]): 0.25 µg/mL
- MIC (Bacillus pumilus [2]): 0.5 µg/mL
- MIC (Pseudomonas aeruginosa [3]): > 64 µg/mL
- MIC (Escherichia coli): > 64 µg/mL
- MIC (Staphylococcus aureus [4]): 2 µg/mL
- MIC [5]: 1 µg/mL
- MIC (Streptococcus pyogenes): 0.25 µg/mL
- MIC (Enterococcus faecalis): 4 µg/mL
- MBC (Staphylococcus aureus [6]): 2 µg/mL
- MBC (Staphylococcus aureus [7]): 4 µg/mL
- MBC (Staphylococcus aureus [8]): 4 µg/mL
- MBC (Bacillus subtilis [9]): 0.5 µg/mL
- Ratio (Staphylococcus aureus [10]): 4
- Ratio (Staphylococcus aureus [11]): 2
- Ratio (Bacillus subtilis [12]): 2
- Ratio (Bacillus pumilus [13]): 4
- Ratio [14]: 1
- MIC (Staphylococcus aureus [15]): inactive
- Activity (Staphylococcus aureus [16]): 2.43 CFU
- inhibition (Pseudomonas aeruginosa [17]): inactive
- fold change (FC) (Staphylococcus aureus [18]): 2
- Activity (Bacillus pumilus [19]): 20 um
- Activity (Staphylococcus aureus [20]): Active
- Activity (Staphylococcus aureus [21]): inactive
- Activity (Staphylococcus aureus [22]): Active
- MIC (Enterococcus faecium [23]): 2 µg/mL
- MIC (Enterococcus faecium [24]): 4 µg/mL
